Here are results for 16 molecules from ChEMBL document CHEMBL1150387, “Development and experimental validation of a docking strategy for the generation of kinase-targeted libraries” (J Med Chem, 2008).

Test [1] concerns the target Receptor-type tyrosine-protein kinase FLT3 (Homo sapiens) (UniProt P36888). Put plainly: Inhibition of FLT3 at 10 uM by HTRF assay relative to control. The essentials: (§1)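 HTRF kinase assay, one panel of kinases. Inhibitor stock 50 µM in 100% DMSO; tested at 10 µM. ATP and substrate at final levels near Km. Final buffer: 50 mM Hepes/NaOH pH 7.4, 40 µM Na3VO4, 0.005% Tween-20, 1 mM DTT, MnCl2 or MgCl2 at kinase-dependent levels. Started by adding ATP/substrate. Reaction run at room temperature, time varied by kinase. Detection mix in 50 mM Hepes pH 7.4, 0.1% BSA, 150 mM KF, incubated ≥1 h at room temperature. Activity expressed as % of uninhibited control; n=2.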

For test [2], the target named is T1, Ephrin type-B receptor 4 (Homo sapiens) (UniProt P54760).
T1 sequence (whole entry): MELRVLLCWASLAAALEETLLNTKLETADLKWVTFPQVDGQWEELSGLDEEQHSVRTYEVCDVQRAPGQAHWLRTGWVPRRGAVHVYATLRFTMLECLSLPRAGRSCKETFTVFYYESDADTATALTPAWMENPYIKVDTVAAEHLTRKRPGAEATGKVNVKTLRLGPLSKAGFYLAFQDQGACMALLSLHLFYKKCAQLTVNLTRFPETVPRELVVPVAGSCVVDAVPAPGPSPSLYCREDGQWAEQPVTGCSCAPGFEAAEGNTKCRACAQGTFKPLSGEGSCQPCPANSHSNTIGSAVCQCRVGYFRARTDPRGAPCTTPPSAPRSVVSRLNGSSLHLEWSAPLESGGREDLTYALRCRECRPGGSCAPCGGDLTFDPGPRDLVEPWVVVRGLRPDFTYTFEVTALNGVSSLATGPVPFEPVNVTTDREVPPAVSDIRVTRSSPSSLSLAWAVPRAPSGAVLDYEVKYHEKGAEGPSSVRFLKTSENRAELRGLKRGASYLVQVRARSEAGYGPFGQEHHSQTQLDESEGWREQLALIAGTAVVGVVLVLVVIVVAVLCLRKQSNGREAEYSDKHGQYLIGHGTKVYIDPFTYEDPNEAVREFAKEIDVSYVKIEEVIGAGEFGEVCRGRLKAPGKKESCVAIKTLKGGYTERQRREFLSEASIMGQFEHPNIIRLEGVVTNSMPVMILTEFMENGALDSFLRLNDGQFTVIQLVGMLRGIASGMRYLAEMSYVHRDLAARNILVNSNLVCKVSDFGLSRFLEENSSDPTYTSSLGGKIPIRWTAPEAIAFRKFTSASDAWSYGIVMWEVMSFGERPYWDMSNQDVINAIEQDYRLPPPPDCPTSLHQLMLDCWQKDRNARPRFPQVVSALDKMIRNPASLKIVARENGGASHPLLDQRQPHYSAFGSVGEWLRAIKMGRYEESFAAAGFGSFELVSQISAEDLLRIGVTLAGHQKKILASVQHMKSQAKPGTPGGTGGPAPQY
Put plainly: Inhibition of EphB4 at 10 uM by HTRF assay relative to control. In outline: as §1
In general terms: TR-FRET usually uses a lanthanide donor and a delayed reading to cut background.

For test [3], the target named is Mitogen-activated protein kinase 1 (Homo sapiens) (UniProt P28482). Kind of test: Inhibition of ERK2 at 10 uM by HTRF assay relative to control. In outline: as §1
A short description of test [4]: Inhibition of PKA at 10 uM by HTRF assay relative to control. In outline: as §1
Test [5] concerns the target RAC-alpha serine/threonine-protein kinase (Homo sapiens) (UniProt P31749). Put plainly: Inhibition of AKT1/PKBalpha at 10 uM by HTRF assay relative to control. In outline: as §1
Test [6] concerns the target T2, Tyrosine-protein kinase ZAP-70 (Homo sapiens) (UniProt P43403).
T2 sequence (whole entry): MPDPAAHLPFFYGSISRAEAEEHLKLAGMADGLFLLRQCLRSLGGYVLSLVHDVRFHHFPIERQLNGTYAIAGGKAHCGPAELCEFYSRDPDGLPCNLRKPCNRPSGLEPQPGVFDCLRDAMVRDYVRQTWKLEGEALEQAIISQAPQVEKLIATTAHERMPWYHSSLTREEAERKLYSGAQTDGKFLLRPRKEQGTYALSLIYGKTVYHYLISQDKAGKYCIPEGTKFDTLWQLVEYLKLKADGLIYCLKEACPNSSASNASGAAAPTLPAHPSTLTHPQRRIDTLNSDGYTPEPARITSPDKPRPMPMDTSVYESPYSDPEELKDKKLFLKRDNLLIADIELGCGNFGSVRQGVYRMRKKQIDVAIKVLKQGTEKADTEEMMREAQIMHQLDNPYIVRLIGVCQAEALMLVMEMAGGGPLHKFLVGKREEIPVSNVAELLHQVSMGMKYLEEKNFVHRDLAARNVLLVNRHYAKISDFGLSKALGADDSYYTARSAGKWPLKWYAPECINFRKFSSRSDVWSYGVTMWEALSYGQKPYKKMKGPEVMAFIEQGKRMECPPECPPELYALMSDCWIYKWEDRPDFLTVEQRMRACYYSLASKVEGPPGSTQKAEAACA
Put plainly: Inhibition of ZAP70 at 10 uM by HTRF assay relative to control. In outline:
as §1

For test [7], the target named is Tyrosine-protein kinase Lyn (Homo sapiens) (UniProt P07948). Put plainly: Inhibition of Lyn at 10 uM by HTRF assay relative to control. The essentials: as §1
The target in test [8] is Focal adhesion kinase 1 (Homo sapiens) (UniProt Q05397). Put plainly: Inhibition of FAK at 10 uM by HTRF assay relative to control. In outline:
as §1

The target in test [9] is Tyrosine-protein kinase ABL1 (Homo sapiens) (UniProt P00519). Kind of test: Inhibition of Abl at 10 uM by HTRF assay relative to control. The essentials:
as §1

The target in test [10] is Vascular endothelial growth factor receptor 2 (Homo sapiens) (UniProt P35968). Put plainly: Inhibition of KDR at 10 uM by HTRF assay relative to control. In outline:
as §1

Sequence of Tyrosine-protein kinase Lyn (Homo sapiens) (P07948 2-512 limits assumed): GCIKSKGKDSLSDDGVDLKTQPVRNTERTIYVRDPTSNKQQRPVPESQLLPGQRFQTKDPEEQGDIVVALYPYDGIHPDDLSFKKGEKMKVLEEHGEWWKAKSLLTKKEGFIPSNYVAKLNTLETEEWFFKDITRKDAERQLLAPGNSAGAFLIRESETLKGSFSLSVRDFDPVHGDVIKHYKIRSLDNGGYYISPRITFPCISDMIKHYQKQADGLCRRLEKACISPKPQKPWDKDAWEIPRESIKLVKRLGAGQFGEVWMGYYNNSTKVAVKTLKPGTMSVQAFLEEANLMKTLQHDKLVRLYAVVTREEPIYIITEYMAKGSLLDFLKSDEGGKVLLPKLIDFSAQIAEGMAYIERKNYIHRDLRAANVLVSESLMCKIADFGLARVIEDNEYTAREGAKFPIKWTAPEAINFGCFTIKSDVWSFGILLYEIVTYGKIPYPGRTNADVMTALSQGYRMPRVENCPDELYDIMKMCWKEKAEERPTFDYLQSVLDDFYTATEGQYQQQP
Sequence of Tyrosine-protein kinase ABL1 (Homo sapiens) (P00519 whole entry): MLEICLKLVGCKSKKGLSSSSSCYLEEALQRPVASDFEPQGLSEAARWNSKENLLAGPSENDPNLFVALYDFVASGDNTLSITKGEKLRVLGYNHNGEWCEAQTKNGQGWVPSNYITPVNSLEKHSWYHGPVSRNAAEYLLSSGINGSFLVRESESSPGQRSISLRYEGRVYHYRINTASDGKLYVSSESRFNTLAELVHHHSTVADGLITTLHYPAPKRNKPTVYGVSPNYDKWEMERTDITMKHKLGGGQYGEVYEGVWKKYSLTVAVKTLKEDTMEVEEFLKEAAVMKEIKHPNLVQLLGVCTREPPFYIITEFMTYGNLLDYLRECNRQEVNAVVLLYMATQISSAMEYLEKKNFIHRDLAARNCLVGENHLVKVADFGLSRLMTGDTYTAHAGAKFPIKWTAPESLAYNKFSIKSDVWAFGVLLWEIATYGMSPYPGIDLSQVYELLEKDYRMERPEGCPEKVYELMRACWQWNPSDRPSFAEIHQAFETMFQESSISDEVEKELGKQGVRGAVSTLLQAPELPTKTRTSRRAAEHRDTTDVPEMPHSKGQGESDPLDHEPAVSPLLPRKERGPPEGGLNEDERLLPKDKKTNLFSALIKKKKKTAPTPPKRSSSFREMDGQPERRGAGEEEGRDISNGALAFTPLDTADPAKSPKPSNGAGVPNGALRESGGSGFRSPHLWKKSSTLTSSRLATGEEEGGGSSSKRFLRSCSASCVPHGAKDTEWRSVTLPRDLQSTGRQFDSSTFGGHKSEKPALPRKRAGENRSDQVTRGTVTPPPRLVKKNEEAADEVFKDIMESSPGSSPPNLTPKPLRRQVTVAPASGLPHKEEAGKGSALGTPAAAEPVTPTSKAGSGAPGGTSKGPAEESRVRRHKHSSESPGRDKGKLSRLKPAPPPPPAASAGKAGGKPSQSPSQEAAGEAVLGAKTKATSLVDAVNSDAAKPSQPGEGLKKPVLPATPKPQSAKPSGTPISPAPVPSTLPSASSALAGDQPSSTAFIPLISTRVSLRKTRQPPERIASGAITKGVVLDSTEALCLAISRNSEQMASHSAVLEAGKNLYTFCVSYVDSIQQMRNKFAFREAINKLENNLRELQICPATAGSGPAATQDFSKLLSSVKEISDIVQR
Sequence of Mitogen-activated protein kinase 1 (Homo sapiens) (P28482 whole entry): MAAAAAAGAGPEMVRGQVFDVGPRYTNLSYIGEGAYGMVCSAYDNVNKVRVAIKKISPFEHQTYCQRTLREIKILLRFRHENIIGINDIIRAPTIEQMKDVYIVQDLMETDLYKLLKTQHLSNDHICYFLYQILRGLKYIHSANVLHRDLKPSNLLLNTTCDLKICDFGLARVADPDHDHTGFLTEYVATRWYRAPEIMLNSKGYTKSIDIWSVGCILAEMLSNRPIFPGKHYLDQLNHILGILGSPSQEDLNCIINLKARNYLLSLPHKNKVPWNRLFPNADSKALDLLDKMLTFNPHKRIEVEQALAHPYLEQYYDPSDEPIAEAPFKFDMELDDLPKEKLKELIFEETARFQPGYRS
Sequence of Focal adhesion kinase 1 (Homo sapiens) (Q05397 2-1052 limits assumed): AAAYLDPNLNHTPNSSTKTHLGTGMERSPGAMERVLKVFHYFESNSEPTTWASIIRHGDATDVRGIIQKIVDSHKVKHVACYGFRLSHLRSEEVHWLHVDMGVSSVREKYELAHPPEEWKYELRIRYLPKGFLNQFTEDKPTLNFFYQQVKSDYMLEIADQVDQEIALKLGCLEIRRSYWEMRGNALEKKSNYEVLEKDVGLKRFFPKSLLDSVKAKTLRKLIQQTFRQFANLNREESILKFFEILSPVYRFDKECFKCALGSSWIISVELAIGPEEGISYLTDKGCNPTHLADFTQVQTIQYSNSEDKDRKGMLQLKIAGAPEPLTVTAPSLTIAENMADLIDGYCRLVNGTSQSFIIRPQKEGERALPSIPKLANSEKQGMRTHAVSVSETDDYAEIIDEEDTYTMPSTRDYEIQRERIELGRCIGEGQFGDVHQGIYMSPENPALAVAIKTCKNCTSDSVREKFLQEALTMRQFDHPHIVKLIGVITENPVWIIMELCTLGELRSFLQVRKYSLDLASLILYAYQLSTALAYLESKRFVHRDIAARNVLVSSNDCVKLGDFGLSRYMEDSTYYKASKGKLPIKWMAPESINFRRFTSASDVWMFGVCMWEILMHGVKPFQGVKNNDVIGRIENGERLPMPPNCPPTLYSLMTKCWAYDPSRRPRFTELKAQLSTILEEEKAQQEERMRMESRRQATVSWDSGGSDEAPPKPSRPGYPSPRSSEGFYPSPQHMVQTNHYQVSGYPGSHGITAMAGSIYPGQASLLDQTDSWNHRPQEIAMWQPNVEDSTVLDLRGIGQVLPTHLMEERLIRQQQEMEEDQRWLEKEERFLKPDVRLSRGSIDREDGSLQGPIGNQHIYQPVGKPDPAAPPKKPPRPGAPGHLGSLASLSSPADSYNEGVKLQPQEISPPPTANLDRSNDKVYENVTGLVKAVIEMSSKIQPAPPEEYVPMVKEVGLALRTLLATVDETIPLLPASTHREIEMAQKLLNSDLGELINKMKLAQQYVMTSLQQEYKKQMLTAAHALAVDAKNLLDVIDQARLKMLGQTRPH
Sequence of RAC-alpha serine/threonine-protein kinase (Homo sapiens) (P31749 whole entry): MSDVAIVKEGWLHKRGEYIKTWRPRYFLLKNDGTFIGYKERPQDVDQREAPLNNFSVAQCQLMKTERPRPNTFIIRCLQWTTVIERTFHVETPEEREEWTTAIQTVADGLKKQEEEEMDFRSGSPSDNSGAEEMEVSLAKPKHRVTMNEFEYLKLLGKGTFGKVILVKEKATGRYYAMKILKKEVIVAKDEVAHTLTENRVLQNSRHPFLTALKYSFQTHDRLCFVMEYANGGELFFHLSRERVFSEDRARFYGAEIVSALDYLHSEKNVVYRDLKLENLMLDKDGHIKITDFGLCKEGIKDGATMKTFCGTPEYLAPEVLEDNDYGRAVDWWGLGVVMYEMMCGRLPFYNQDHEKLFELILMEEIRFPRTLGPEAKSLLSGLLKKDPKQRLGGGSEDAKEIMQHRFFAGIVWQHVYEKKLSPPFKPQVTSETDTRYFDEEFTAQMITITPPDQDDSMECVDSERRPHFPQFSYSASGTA
Sequence of Vascular endothelial growth factor receptor 2 (Homo sapiens) (P35968 whole entry): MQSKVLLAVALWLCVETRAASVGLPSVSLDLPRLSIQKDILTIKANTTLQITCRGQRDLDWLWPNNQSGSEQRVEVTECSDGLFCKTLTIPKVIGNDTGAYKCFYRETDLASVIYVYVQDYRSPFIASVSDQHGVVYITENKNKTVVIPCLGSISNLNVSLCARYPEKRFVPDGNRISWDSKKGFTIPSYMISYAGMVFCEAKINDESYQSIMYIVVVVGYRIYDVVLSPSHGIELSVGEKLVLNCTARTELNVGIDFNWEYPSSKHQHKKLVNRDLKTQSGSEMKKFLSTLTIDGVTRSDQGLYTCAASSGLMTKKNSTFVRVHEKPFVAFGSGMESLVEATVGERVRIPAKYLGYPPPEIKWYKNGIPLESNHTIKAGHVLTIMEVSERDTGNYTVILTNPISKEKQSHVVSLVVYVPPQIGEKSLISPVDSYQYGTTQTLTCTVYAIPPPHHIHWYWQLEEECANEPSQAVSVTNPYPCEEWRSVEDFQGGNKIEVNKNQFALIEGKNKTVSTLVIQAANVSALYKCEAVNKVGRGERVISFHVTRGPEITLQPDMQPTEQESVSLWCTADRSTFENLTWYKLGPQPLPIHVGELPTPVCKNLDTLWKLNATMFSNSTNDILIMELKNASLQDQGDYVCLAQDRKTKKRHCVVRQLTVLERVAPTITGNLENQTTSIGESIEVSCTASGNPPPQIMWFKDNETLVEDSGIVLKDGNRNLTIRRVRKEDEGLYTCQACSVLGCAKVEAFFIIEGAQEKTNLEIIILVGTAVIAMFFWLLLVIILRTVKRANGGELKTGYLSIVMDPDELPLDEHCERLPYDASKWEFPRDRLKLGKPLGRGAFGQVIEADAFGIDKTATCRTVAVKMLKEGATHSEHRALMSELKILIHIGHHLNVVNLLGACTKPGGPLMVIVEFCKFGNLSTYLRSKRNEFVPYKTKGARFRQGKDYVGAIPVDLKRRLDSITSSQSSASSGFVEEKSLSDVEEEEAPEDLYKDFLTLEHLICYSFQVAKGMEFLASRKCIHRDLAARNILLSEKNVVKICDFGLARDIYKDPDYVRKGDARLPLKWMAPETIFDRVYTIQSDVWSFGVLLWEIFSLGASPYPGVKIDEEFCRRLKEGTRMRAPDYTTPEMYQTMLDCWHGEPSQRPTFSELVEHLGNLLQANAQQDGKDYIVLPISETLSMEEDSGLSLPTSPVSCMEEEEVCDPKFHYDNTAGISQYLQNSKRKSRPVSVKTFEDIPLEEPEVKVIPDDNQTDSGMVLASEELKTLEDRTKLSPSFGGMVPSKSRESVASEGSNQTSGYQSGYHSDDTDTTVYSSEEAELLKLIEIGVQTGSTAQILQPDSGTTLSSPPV

For the molecule `Nc1nc(Nc2ccccc2)cc(N2CCC(C(=O)NCCc3ccccn3)CC2)n1`, the inhibition amounted to 0% in test [1]; 0% in test [2]; 1% in [3]; 6% in test [4]; 0% in test [5]; 0% in test [6]. For the same molecule, the inhibition worked out at 1% in [7], 1% in test [8], 0% in test [9] and 1% in test [10].
`O=C(CN1CCN(c2ncnc3c2CN(Cc2ccccc2)CC3)CC1)Nc1cc(F)ccc1F`: the inhibition in test [1] is 0%; in [2] it was 0%; in [3], 0%; in test [4] it was 0%; in [5] it was 0%; in [6], 5%. The inhibition turned out to be 2% in test [7], 0% in test [8], 3% in [9] and 1% in [10].
As to `O=C(NCCc1ccc(O)cc1)c1cccc(Nc2nccc(Nc3ccc4ncsc4c3)n2)c1`, the inhibition worked out at 98% in [1]; 0% in test [2]; 0% in [3]; 0% in test [4]; 0% in test [5]; 3% in test [6]. Further, the inhibition in test [7] came to 27%; in test [8], 78%; in [9], 11%; in test [10], 43%.
For `Cc1cccc(N(C)c2cc(Nc3cccc(C(=O)N4CCCC5CCCCC54)c3)ncn2)c1` (stereo not given), the inhibition in test [1] amounted to 0%; in test [2], 0%; in test [3], 0%; in test [4], 0%; in test [5], 6%; in test [6], 0%. The inhibition amounted to 9% in test [7], 8% in test [8], 13% in test [9] and 0% in [10].
As to `COc1ccc(-c2noc(CN3CCN(c4cc(Nc5cccc(O)c5)ncn4)CC3)n2)cc1`, the inhibition in test [1] is 0%; in test [2], 0%; in test [3] it was 1%; in test [4], 0%; in [5], 0%; in test [6], 0%. The inhibition in [7] turned out to be 3%; in [8], 3%; in test [9], 0%; in test [10], 0%.
Turning to `Cc1cccc(Oc2ccnc(N3CCC[C@H]3C(=O)NCc3cccnc3)n2)c1`, the inhibition in test [1] stood at 0%; in test [2], 0%; in test [3], 0%; in test [4], 0%; in [5], 0%; in [6] it was 6%. Also, the inhibition in test [7] was 6%; in [8], 0%; in [9], 7%; in [10] it was 4%.
`Cc1cccc(Nc2cc(Nc3cccc(C(=O)N(CC(C)O)CC(C)O)c3)ncn2)c1` (stereo not given): the inhibition in [1] was 27%; in test [2] it was 0%; in test [3], 0%; in test [4], 0%; in test [5], 2%; in [6] it was 6%. The inhibition was 49% in test [7], 20% in [8], 75% in [9] and 83% in test [10].
Consider `Cc1cc(C(=O)N2CCN(c3ncnc4c3CN(Cc3ccccc3)CC4)CC2)c(C)n1C`, for which the inhibition turned out to be 0% in test [1]; 0% in [2]; 2% in [3]; 0% in [4]; 0% in test [5]; 0% in test [6]. Also, the inhibition was 2% in test [7], 0% in [8], 5% in test [9] and 0% in test [10].
`O=C(NC[C@@H]1CCCO1)c1cccc(Nc2nccc(Nc3ccc4ncsc4c3)n2)c1`: the inhibition in [1] came to 99%; in test [2], 57%; in test [3] it was 0%; in test [4], 4%; in test [5], 0%; in [6], 19%. The inhibition was found to be 90% in test [7], 99% in [8], 44% in test [9] and 95% in test [10].
Take `Clc1ccc2sc(CN3CCN(c4ncnc5c4CN(Cc4ccccc4)CC5)CC3)cc2c1`: the inhibition in test [1] stood at 0%; in test [2], 0%; in [3] it was 0%; in test [4], 0%; in [5] it was 2%; in test [6], 5%. Further, the inhibition in test [7] was 17%; in [8], 1%; in test [9] it was 1%; in test [10], 11%.
`COC[C@@H]1CCCN1C(=O)[C@@H]1CCCN1c1cc(Nc2cccc(OC)c2)nc(N)n1`: the inhibition in test [1], in [2], in test [3], in [4], in test [5] and in [6] was 0% in each case. In addition, the inhibition came out at 13% in test [7], 2% in test [8], 0% in test [9] and 4% in test [10].
For the molecule `Cc1cccc(N(C)c2cc(N3CCN(C(=O)Cc4c[nH]c5ccccc45)CC3)ncn2)c1`, the inhibition was found to be 0% in test [1]; 0% in test [2]; 5% in test [3]; 0% in test [4]; 0% in test [5]; 2% in test [6]. The inhibition in test [7] amounted to 6%; in test [8] it was 5%; in test [9], 6%; in [10] it was 3%.
Regarding `Cc1cccc(N(C)c2cc(Nc3ccc(CC(=O)Nc4ccc5ncsc5c4)cc3)ncn2)c1`, the inhibition in [1] turned out to be 67%; in test [2] it was 0%; in [3], 2%; in test [4] it was 0%; in test [5] it was 0%; in test [6], 5%. Also, the inhibition amounted to 16% in [7], 15% in test [8], 18% in [9] and 40% in test [10].
With `COC[C@@H]1CCCN1C(=O)C1CCCN1c1cc(Nc2cccc(Br)c2)ncn1` (stereo not given in full), the inhibition came out at 0% in test [1]; 0% in [2]; 0% in test [3]; 8% in test [4]; 0% in test [5]; 0% in [6]. In addition, the inhibition amounted to 0% in test [7], 5% in test [8], 7% in test [9] and 0% in [10].
With `Cc1cccc(Nc2ncnc3c2CN(C(=O)c2ccc(N(C)C)c4ccccc24)CC3)c1`, the inhibition in [1] was 0%; in [2], 0%; in [3] it was 0%; in [4] it was 0%; in test [5], 0%; in test [6], 6%. Further, the inhibition in test [7] came to 9%; in [8], 7%; in test [9], 7%; in test [10], 6%.
Regarding `COc1cccc(Nc2cc(N3CCC[C@H]3C(=O)NCCc3ccc(O)cc3)nc(N)n2)c1`, the inhibition came out at 0% in [1]; 0% in [2]; 0% in test [3]; 0% in test [4]; 1% in test [5]; 2% in test [6]. Besides, the inhibition in test [7] turned out to be 6%; in test [8], 3%; in [9], 6%; in [10], 6%.

As a reminder, the inhibition is the relative decrease from the control value, in per cent.
